Values after ≈ are worked out from the molar mass of the structure shown.
What was measured:
Assay type in all cases: functional
Streptococcus pyogenes = experiment: Antimicrobial activity against Streptococcus pyogenes clinical isolate after 18 to 48 hrs by serial dilution method
Pseudomonas aeruginosa = experiment: Antimicrobial activity against Pseudomonas aeruginosa ATCC 27853 after 18 to 48 hrs by serial dilution method
[1] = test system: Mycolicibacterium smegmatis; experiment: Antimicrobial activity against Mycobacterium smegmatis ATCC 19420 after 7 days by resazurin assay; details: ATCC 19420, 168 h
Method in brief: (§1)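 Resazurin microplate assay. Culture added to fresh medium in 96-well plates. Compound stocks 2 mg/mL in DMF. DMF-only controls, with rifampicin and isoniazid as references. Incubated 7 days at 37 °C, then 0.01% resazurin in water added. Blue-to-pink change read after 1 h at 37 °C. MIC taken as the lowest concentration preventing the colour change.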

[2] = test system: Mycolicibacterium fortuitum; experiment: Antimicrobial activity against Mycobacterium fortuitum ATCC 19542 after 7 days by resazurin assay; details: ATCC 19542, 168 h; method in brief: as §1
[3] = test system: Mycobacterium tuberculosis; experiment: Antimicrobial activity against Mycobacterium tuberculosis H37Rv ATCC 27294 after 7 days by resazurin assay; details: H37Rv ATCC 27294, 168 h
Method in brief: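 M. tuberculosis H37Rv ATCC 27294 culture diluted into fresh medium in 96-well microtitre plates. Compounds were taken from 2 mg/mL stocks in DMF, with DMF-only control tubes and rifampicin and isoniazid as references. Plates were incubated 37 °C for 7 days, then 0.01% aqueous resazurin was added and read after 1 h at 37 °C. MIC is the lowest concentration preventing the blue-to-pink change.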

[4] = test system: Mycobacterium tuberculosis; experiment: Antimicrobial activity against Mycobacterium tuberculosis H37Rv ATCC 27294 assessed as growth inhibition after 7 days by resazurin assay
Escherichia coli = experiment: Antimicrobial activity against Escherichia coli ATCC 25922 after 18 to 48 hrs by serial dilution method
Klebsiella pneumoniae = experiment: Antimicrobial activity against Klebsiella pneumoniae clinical isolate after 18 to 48 hrs by serial dilution method
Staphylococcus aureus = experiment: Antimicrobial activity against Staphylococcus aureus ATCC 25923 after 18 to 48 hrs by serial dilution method

Structure (SMILES) | MIC (Streptococcus pyogenes) | MIC (Pseudomonas aeruginosa) | MIC [1] | MIC [2] | MIC [3] | growth inhibition (GI) [4] | MIC (Escherichia coli) | MIC (Klebsiella pneumoniae) | MIC (Staphylococcus aureus)
COc1ccc2nc(C)cc(N3CC(CNC(C)=O)OC3=O)c2c1 (configuration not stated) | 0.2 mg/L (≈ 0.607 µM) | 0.4 mg/L (≈ 1.21 µM) | 2.5 mg/L (≈ 7.59 µM) | 10 mg/L (≈ 30.4 µM) | 0.625 mg/L (≈ 1.9 µM) | 95% | 0.2 mg/L (≈ 0.607 µM) | 0.1 mg/L (≈ 0.304 µM) | 0.8 mg/L (≈ 2.43 µM)
COc1ccc2nc(C)cc(N3CC(CNC(=O)C4CC4)OC3=O)c2c1 (configuration not stated) | 0.4 mg/L (≈ 1.13 µM) | 0.4 mg/L (≈ 1.13 µM) | 10 mg/L (≈ 28.1 µM) | 10 mg/L (≈ 28.1 µM) | 1 mg/L (≈ 2.81 µM) | 90% | 0.8 mg/L (≈ 2.25 µM) | 1.6 mg/L (≈ 4.5 µM) | 0.8 mg/L (≈ 2.25 µM)
COc1ccc2nc(C)cc(N3CC(CNC(=O)C4CCC4)OC3=O)c2c1 (configuration not stated) | 1.6 mg/L (≈ 4.33 µM) | 3.12 mg/L (≈ 8.46 µM) | 100 mg/L (≈ 271 µM) | 100 mg/L (≈ 271 µM) | 2.5 mg/L (≈ 6.77 µM) | 85% | 1.6 mg/L (≈ 4.33 µM) | 6.25 mg/L (≈ 16.9 µM) | 1.6 mg/L (≈ 4.33 µM)
COc1ccc2nc(C)cc(N3CC(CNC(=O)c4ccc(F)cc4)OC3=O)c2c1 (configuration not stated) | 0.4 mg/L (≈ 0.977 µM) | 0.4 mg/L (≈ 0.977 µM) | 10 mg/L (≈ 24.4 µM) | 10 mg/L (≈ 24.4 µM) | 1 mg/L (≈ 2.44 µM) | 90% | 0.2 mg/L (≈ 0.488 µM) | 0.1 mg/L (≈ 0.244 µM) | 0.8 mg/L (≈ 1.95 µM)
COc1ccc2nc(C)cc(N3CC(CNC(=O)c4ccccc4F)OC3=O)c2c1 (configuration not stated) | 3.12 mg/L (≈ 7.63 µM) | 3.12 mg/L (≈ 7.63 µM) | 5 mg/L (≈ 12.2 µM) | 10 mg/L (≈ 24.4 µM) | 1 mg/L (≈ 2.44 µM) | 90% | 6.25 mg/L (≈ 15.3 µM) | 6.25 mg/L (≈ 15.3 µM) | 1.6 mg/L (≈ 3.91 µM)
COc1ccc2nc(C)cc(N3CC(CNC(=O)c4ccccc4)OC3=O)c2c1 (configuration not stated) | 3.12 mg/L (≈ 7.98 µM) | > 12.5 mg/L | 100 mg/L (≈ 255 µM) | 100 mg/L (≈ 255 µM) | 100 mg/L (≈ 255 µM) | 0% | > 12.5 mg/L | 6.25 mg/L (≈ 16 µM) | 3.12 mg/L (≈ 7.98 µM)
CCc1ccc(C(=O)NCC2CN(c3cc(C)nc4ccc(OC)cc34)C(=O)O2)cc1 (configuration not stated) | 6.25 mg/L (≈ 14.9 µM) | > 12.5 mg/L | 100 mg/L (≈ 238 µM) | 100 mg/L (≈ 238 µM) | 100 mg/L (≈ 238 µM) | 0% | 3.12 mg/L (≈ 7.45 µM) | 1.6 mg/L (≈ 3.81 µM) | 1.6 mg/L (≈ 3.81 µM)
COc1ccc2nc(C)cc(N3CC(CNC(=O)c4ccc(C)cc4)OC3=O)c2c1 (configuration not stated) | 1.6 mg/L (≈ 3.95 µM) | 3.12 mg/L (≈ 7.71 µM) | 100 mg/L (≈ 247 µM) | 100 mg/L (≈ 247 µM) | 100 mg/L (≈ 247 µM) | 0% | 3.12 mg/L (≈ 7.71 µM) | 3.12 mg/L (≈ 7.71 µM) | 3.12 mg/L (≈ 7.71 µM)
COc1ccc(C(=O)NCC2CN(c3cc(C)nc4ccc(OC)cc34)C(=O)O2)cc1 (configuration not stated) | 0.4 mg/L (≈ 0.949 µM) | 0.2 mg/L (≈ 0.475 µM) | 5 mg/L (≈ 11.9 µM) | 10 mg/L (≈ 23.7 µM) | 5 mg/L (≈ 11.9 µM) | 85% | 0.2 mg/L (≈ 0.475 µM) | 0.1 mg/L (≈ 0.237 µM) | 0.8 mg/L (≈ 1.9 µM)
COc1ccc2nc(C)cc(N3CC(CNC(=O)c4ccc(C(F)(F)F)cc4)OC3=O)c2c1 (configuration not stated) | 0.4 mg/L (≈ 0.871 µM) | 0.4 mg/L (≈ 0.871 µM) | 10 mg/L (≈ 21.8 µM) | 2.5 mg/L (≈ 5.44 µM) | 0.625 mg/L (≈ 1.36 µM) | 90% | 0.4 mg/L (≈ 0.871 µM) | 0.8 mg/L (≈ 1.74 µM) | 0.8 mg/L (≈ 1.74 µM)
COc1ccc(C(=O)NCC2CN(c3cc(C)nc4ccc(OC)cc34)C(=O)O2)c(C)c1 (configuration not stated) | 1.6 mg/L (≈ 3.67 µM) | 3.12 mg/L (≈ 7.18 µM) | 100 mg/L (≈ 230 µM) | 100 mg/L (≈ 230 µM) | 1 mg/L (≈ 2.3 µM) | 85% | 1.6 mg/L (≈ 3.67 µM) | 0.8 mg/L (≈ 1.84 µM) | 0.8 mg/L (≈ 1.84 µM)
COc1ccc2nc(C)cc(N3CC(CNC(=O)c4ccc(Cl)cc4)OC3=O)c2c1 (configuration not stated) | 3.12 mg/L (≈ 7.34 µM) | 6.25 mg/L (≈ 14.7 µM) | 100 mg/L (≈ 235 µM) | 100 mg/L (≈ 235 µM) | 100 mg/L (≈ 235 µM) | 85% | 3.12 mg/L (≈ 7.34 µM) | 6.25 mg/L (≈ 14.7 µM) | 1.6 mg/L (≈ 3.76 µM)
COc1ccc2nc(C)cc(NC(=O)CN3CC(CN(C)C)OC3=O)c2c1 (configuration not stated) | 0.8 mg/L (≈ 2.15 µM) | 0.2 mg/L (≈ 0.537 µM) | 2.5 mg/L (≈ 6.71 µM) | 10 mg/L (≈ 26.9 µM) | 0.625 mg/L (≈ 1.68 µM) | 95% | 0.2 mg/L (≈ 0.537 µM) | 0.4 mg/L (≈ 1.07 µM) | 0.8 mg/L (≈ 2.15 µM)
CCN(CC)CC1CN(CC(=O)Nc2cc(C)nc3ccc(OC)cc23)C(=O)O1 (configuration not stated) | 3.12 mg/L (≈ 7.8 µM) | 0.4 mg/L (≈ 0.999 µM) | 10 mg/L (≈ 25 µM) | 10 mg/L (≈ 25 µM) | 1 mg/L (≈ 2.5 µM) | 90% | 0.4 mg/L (≈ 0.999 µM) | 0.1 mg/L (≈ 0.25 µM) | 1.6 mg/L (≈ 4 µM)
COc1ccc2nc(C)cc(NC(=O)CN3CC(CN4CCN(C)CC4)OC3=O)c2c1 (configuration not stated) | 0.4 mg/L (≈ 0.936 µM) | 1.6 mg/L (≈ 3.74 µM) | 10 mg/L (≈ 23.4 µM) | 10 mg/L (≈ 23.4 µM) | 1 mg/L (≈ 2.34 µM) | 90% | 0.4 mg/L (≈ 0.936 µM) | 0.1 mg/L (≈ 0.234 µM) | 0.8 mg/L (≈ 1.87 µM)
CCN1CCN(CC2CN(CC(=O)Nc3cc(C)nc4ccc(OC)cc34)C(=O)O2)CC1 (configuration not stated) | 0.2 mg/L (≈ 0.453 µM) | 0.8 mg/L (≈ 1.81 µM) | 100 mg/L (≈ 226 µM) | 100 mg/L (≈ 226 µM) | 10 mg/L (≈ 22.6 µM) | 85% | 1.6 mg/L (≈ 3.62 µM) | 1.6 mg/L (≈ 3.62 µM) | 0.8 mg/L (≈ 1.81 µM)
COc1ccc2nc(C)cc(NC(=O)CN3CC(CN4CCN(C(C)=O)CC4)OC3=O)c2c1 (configuration not stated) | 0.8 mg/L (≈ 1.76 µM) | 1.6 mg/L (≈ 3.51 µM) | 100 mg/L (≈ 220 µM) | 100 mg/L (≈ 220 µM) | 5 mg/L (≈ 11 µM) | 80% | 1.6 mg/L (≈ 3.51 µM) | 1.6 mg/L (≈ 3.51 µM) | 0.8 mg/L (≈ 1.76 µM)
COc1ccc2nc(C)cc(NC(=O)CN3CC(CN4CCC(C)CC4)OC3=O)c2c1 (configuration not stated) | 6.25 mg/L (≈ 14.7 µM) | > 12.5 mg/L | 100 mg/L (≈ 234 µM) | 100 mg/L (≈ 234 µM) | 100 mg/L (≈ 234 µM) | 0% | 6.25 mg/L (≈ 14.7 µM) | 6.25 mg/L (≈ 14.7 µM) | > 12.5 mg/L
COc1ccc2nc(C)cc(NC(=O)CN3CC(CNC4CCCC4)OC3=O)c2c1 (configuration not stated) | 6.25 mg/L (≈ 15.2 µM) | > 12.5 mg/L | 100 mg/L (≈ 242 µM) | 100 mg/L (≈ 242 µM) | 100 mg/L (≈ 242 µM) | 0% | > 12.5 mg/L | 6.25 mg/L (≈ 15.2 µM) | > 12.5 mg/L
O=C(O)c1cn(C2CC2)c2cc(N3CCNCC3)c(F)cc2c1=O [CIPROFLOXACIN] |  | 0.4 mg/L (≈ 1.21 µM) |  |  |  |  | 0.025 mg/L (≈ 0.0754 µM) |  | 1 mg/L (≈ 3.02 µM)
NNC(=O)c1ccncc1 [ISONIAZID] |  |  | 50 mg/L (≈ 365 µM) | 12.5 mg/L (≈ 91.1 µM) | 0.7 mg/L (≈ 5.1 µM) | >95% |  |  | 
CO[C@H]1/C=C/O[C@@]2(C)Oc3c(C)c(O)c4c(O)c(c(/C=N/N5CCN(C)CC5)c(O)c4c3C2=O)NC(=O)/C(C)=C\C=C\[C@H](C)[C@H](O)[C@@H](C)[C@@H](O)[C@@H](C)[C@H](OC(C)=O)[C@@H]1C [RIFAMPIN] |  |  | 1.5 mg/L (≈ 1.82 µM) | 1.5 mg/L (≈ 1.82 µM) | 0.5 mg/L (≈ 0.608 µM) | >95% |  |  | 

From ChEMBL document CHEMBL1828503, “Design, synthesis and docking studies of quinoline-oxazolidinone hybrid molecules and their antitubercular properties” (2011)
